PKD1 kinase inh = inhibitors of human PKD1 kinase | actives 0.056% (n = 200,000) | inhibition, % (test concentration not listed) | Q15139 | PKD1 kinase fluorescence polarization assay | AID 797; in the data active = inhibition above about 50%
Target sequence (Q15139 whole entry, looked up): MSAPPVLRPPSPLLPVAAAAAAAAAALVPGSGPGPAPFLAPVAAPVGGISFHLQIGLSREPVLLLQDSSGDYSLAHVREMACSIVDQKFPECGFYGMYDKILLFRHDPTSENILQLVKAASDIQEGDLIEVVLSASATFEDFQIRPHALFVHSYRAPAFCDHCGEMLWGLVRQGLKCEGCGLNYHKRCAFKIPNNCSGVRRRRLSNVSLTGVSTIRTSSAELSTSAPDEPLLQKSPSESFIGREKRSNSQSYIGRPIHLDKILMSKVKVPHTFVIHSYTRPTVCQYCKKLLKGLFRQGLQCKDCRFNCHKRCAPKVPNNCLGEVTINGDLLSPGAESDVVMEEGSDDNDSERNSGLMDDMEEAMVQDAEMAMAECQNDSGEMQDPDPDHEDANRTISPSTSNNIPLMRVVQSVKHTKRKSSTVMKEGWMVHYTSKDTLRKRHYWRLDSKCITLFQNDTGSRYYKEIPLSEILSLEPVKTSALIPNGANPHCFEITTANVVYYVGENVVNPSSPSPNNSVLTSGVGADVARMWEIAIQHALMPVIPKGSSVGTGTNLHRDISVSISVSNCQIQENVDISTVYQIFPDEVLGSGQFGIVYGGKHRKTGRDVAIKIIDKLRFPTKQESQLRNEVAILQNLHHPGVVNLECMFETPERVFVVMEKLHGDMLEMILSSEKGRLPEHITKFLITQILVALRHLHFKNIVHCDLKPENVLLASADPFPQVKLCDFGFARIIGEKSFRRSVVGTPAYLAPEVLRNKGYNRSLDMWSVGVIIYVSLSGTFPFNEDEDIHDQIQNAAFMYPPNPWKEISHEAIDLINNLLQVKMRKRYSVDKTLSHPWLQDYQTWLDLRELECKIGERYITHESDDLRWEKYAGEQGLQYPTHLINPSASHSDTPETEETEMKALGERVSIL
TNAP inh hi DEA = inhibitors of human TNAP at high phosphate acceptor concentration | purified TNAP, CDP-star luminescence, 1 M DEA | inhibition, % at 20 µM | actives 0.03% (n = 200,000);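 active = over 50% inhibition of tissue-nonspecific alkaline phosphatase at 20 µM in the single-dose screen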
TNAP act hi DEA = activators of human TNAP at high phosphate acceptor concentration; purified TNAP, CDP-star luminescence, 1 M DEA, 30 min; active compounds read high; 0 = EDTA background, 1 = DMSO-only activity; activation factor at 20 µM; 200,000 tested, under 10 active; AID 1136;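 active = activation factor at least 2 at 20 µM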
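Test system – human TNAP · Doses – 20 µM single point · Incubation – 30 min, room temperature · Signal – luminescent substrate turnover signal · Read-out basis – activation factor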
TNAP inh no acc = inhibitors of human TNAP without phosphate acceptor; inhibition, % at 20 µM; AID 1012; actives 0.26% (n = 200,000); purified TNAP, CDP-star luminescence, 30 min;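 active = tissue-nonspecific alkaline phosphatase inhibition above about 50% at 20 µM in the single-dose screen, limit read from the data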
FP interf 140K = counter-screen for PKD inhibitors: fluorescence polarization interference; shares compounds with PKD1 kinase inh; PKD1 FP assay interference counter-screen; inhibition, % at 10 µM; 85 tested, under 10 active; call rule not given here
Of the large screens only hits and unclear results are named; the others gave an inactive call (follow-up assays come after a bar, where shown). Compounds with a hit are over-represented: about 0.35% of the library has one in this group of screens.

Cc1nn(C)c(C)c1N1C(=O)c2cccc3c(N)ccc(c23)C1=O	PKD1 kinase inh 67 | FP interf 140K inactive
Cc1cccc(N2C(=O)CC(N3CCN(c4cccc(C(F)(F)F)c4)CC3)C2=O)c1 (stereo unspecified)	none
O=C(O)C1CCN(c2ncccn2)CC1	PKD1 kinase inh 90 | FP interf 140K inactive
NC(=O)c1c(NC(=O)CSc2nnc(-c3ccccc3)n2CC2CCCO2)sc2c1CCC2 (stereo unspecified)	none
Cc1ccc(C(=O)Cn2c(NCCO)nc3ccccc32)cc1	PKD1 kinase inh 53 | FP interf 140K inactive
Cc1cc2nc3c(=O)n(C4CCCCC4)c(=O)[nH]c3nc2cc1N	PKD1 kinase inh 57 | FP interf 140K inactive
Cc1c(C(=O)NCc2cccnc2)sc2nc(-c3ccc(F)cc3)cn12	PKD1 kinase inh 54 | FP interf 140K inactive
COc1ccc(-c2cnnc(N/N=C/c3ccc(O)c(O)c3)n2)cc1	PKD1 kinase inh 52, TNAP inh no acc 56 | FP interf 140K inactive
COc1cccc(C(c2nnnn2Cc2ccco2)N2CCN(c3cccc(C)c3C)CC2)c1OC (stereo unspecified)	none
O=C(Nc1ccc(Cl)cc1)OCc1cn(-c2ccc(Cl)cc2)nn1	PKD1 kinase inh 108 | FP interf 140K inactive

High-throughput results: PubChem, several laboratories
